Results on 5 molecules are retold here after paper PMC6459613 (ACS chemical biology, 2012).

In general, IC50 refers to the concentration that inhibits the measured activity by half. Broadly, the % Inhibition is the share of the control response that was lost under treatment. Lower therefore signals little suppression.

Series [1] concerns GST-JNK1. As to conditions: read-out: IC50 for displacing biotinylated pepJIP1 from GST-JNK1; cited from earlier work.
Series [2] has as its system JNK. The note with it: read-out: in-vitro cell-free IC50; ATP-competitive; cited from earlier work.
Series [3] has as its system JNK2α2 in HEK293T cells. The series can be described thus: Western blot in HEK293T cells transfected with WT-JNK2α2. The format is cell-based. The note with it: for JNK2α2 autophosphorylation: HEK293T over-expressing JNK2α2, without anisomycin. The method in brief: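 HEK293T cells were transfected with wild-type JNK2α2 or empty pcDNA3 vector. They were treated with DMSO or varying test compound concentrations without anisomycin, or with an ATP-competitive reference JNK inhibitor with and without anisomycin. Western blots assessed JNK2α2 autophosphorylation and c-Jun phosphorylation, from which an ED50 was estimated.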
A general note: A western blot detects proteins with antibodies after separation by electrophoresis.

In series [4] the test system is JNK activity in Jurkat T cells. The note with it: cited from earlier work.
For series [5], the system named is RAW264.7 cells. As to conditions: LPS-stimulated RAW264.7 cells; cited from earlier work.
The test system of series [6] is MDA-MB-231 cells. The series can be described thus: Transwell chemotactic cell migration assay. The note with it: for inhibition of migration: overnight, migration in response to serum. The series is classed as cell-based, human. The method in brief: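 Chemotactic migration of MDA-MB-231 cells was measured in transwells. Cells were treated overnight with DMSO or test compound at 50 or 100 μM, and viability was monitored. Migrated cells on the membrane underside were stained with crystal violet. Three independent repeats.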

In series [7] the test system is JNK pathway in HEK293 cells. The series can be described thus: Western blot of phospho-JNK and phospho-c-Jun in anisomycin-treated HEK293 cells. The format is cell-based. As to conditions: for activation (phosphorylation) of JNK isoforms / phosphorylation of c-Jun (phospho-Ser-63): HEK293, 5-100 μM, 12 hours, then anisomycin. The method in brief:
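HEK293 cells were pretreated for 12 hours with DMSO or test compound at 5-100 μM. The JNK pathway was then induced with anisomycin (50-100 nM) for 5-10 minutes before lysis. Western blots detected phospho-JNK and phospho-c-Jun, and an ED50 was estimated.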

The subject of series [8] is MDA-MB-231 cells. The series can be described thus: Cell viability monitored during migration and wound assays. The format is cell-based, human. As to conditions: for cell viability during the migration assay: transwell assay, 50 and 100 μM; for cell viability during the wound assay: up to 200 μM.
For series [9], the system named is JNK. The experiment in a line: Steady-state kinetic analysis of c-Jun phosphorylation. The format is biochemical. As to conditions: partial competitive inhibition model. The method in brief:
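Initial velocities were measured with c-Jun varied at 0.63-20 μM and test compound fixed at several levels (0-50 μM), with saturating MgATP at 0.5 mM. Rates came from linear least-squares fits of product versus time. Double-reciprocal plots were checked for linearity. Data were fitted by nonlinear least squares to a partial competitive inhibition equation.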

Series [10] has as its target JNK1 (Homo sapiens, UniProt P45983). The series can be described thus: Phosphorylation of GST-c-Jun. The format is biochemical. The method in brief:
(§1)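 Activated JNK isoforms phosphorylated GST-c-Jun (1-221) at 2 μM across a dose range of test compound. Dose-response data were fitted to V0 = V00 − V00·i/(i+K50) + V′, where K50 is the half-maximal concentration and V′ is the residual rate at saturating inhibitor.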

Series [11] has as its target WT-MKK7 (Homo sapiens, UniProt P45983). The experiment in a line: Phosphorylation of inactive JNK1 by active MKK7. The format is biochemical.
Series [12] addresses ERK2 (Homo sapiens, UniProt P28482). The experiment in a line: MAP kinase selectivity assay, ERK2. The format is biochemical.
Series [13] concerns JNK2α2 (C163A). The series can be described thus: c-Jun phosphorylation in HEK293T cells transfected with JNK2α2. The note with it: 0-100 μM. The series is classed as cell-based. The method in brief:
(§2)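 HEK293T cells were transfected with JNK2α2 DRS mutants (Y130A or C163A) or empty pcDNA3 vector and treated with test compound (0–100 μM). Western blots tracked JNK autophosphorylation and c-Jun phosphorylation, compared with non-transfected cells. Results are representative of three independent experiments.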

The subject of series [14] is activated JNK1, JNK2 and JNK3. The series is classed as biochemical. As to conditions: read-out: IC50 values; range over JNK1, JNK2 and JNK3; GST-c-Jun 2 μM. The method in brief:
as §1

Series [15] has as its target p38MAPKβ (Homo sapiens, UniProt Q15759). The experiment in a line: MAP kinase selectivity assay, p38MAPKβ. The format is biochemical.
The target of series [16] is ERK1 (Homo sapiens, UniProt P27361). The experiment in a line: MAP kinase selectivity assay, ERK1. The series is classed as biochemical.
The subject of series [17] is JNK2α2 (Y130A). The series can be described thus: c-Jun phosphorylation in HEK293T cells transfected with JNK2α2. The note with it: 0-100 μM. The format is cell-based. The method in brief: as §2
In series [18] the test system is MDA-MB-231 cells. The experiment in a line: Scratch wound closure assay. The format is cell-based, human. As to conditions: 100 and 200 μM, 24 hrs post-wounding. The method in brief:
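MDA-MB-231 cells were pretreated with graded concentrations of test compound. A scratch wound was then made and medium was replaced with 1% FBS-containing medium. Wound closure was measured at 0 and 24 h post-wounding, with viability checked alongside. Three independent experiments.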

For series [19], the target named is JNK3 (Homo sapiens, UniProt P53779). The series can be described thus: Phosphorylation of GST-c-Jun. The format is biochemical. The method in brief: as §1
Series [20] has as its target WT-MKK4 (Homo sapiens, UniProt P45983). The experiment in a line: Phosphorylation of inactive JNK1 by active MKK4. The format is biochemical.
Series [21] concerns ERK2 pathway. The series can be described thus: ERK pathway specificity in HEK293 cells, EGF induced. The series is classed as cell-based. As to conditions: 100 μM. The method in brief: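 HEK293 cells received DMSO or test compound (0-100 μM) for 12 hours. The ERK pathway was then induced with 50 ng EGF for 5-10 minutes and cells were lysed. Lysates were run on 10% SDS-PAGE and western blotted for phospho-ERK and phospho-p90RSK.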

Series [22] addresses p38MAPKγ (Homo sapiens, UniProt P53778). The experiment in a line: MAP kinase selectivity assay, p38MAPKγ. The format is biochemical.
Series [23] deals with Akt phosphorylation mediated by JNK2α2. The experiment in a line: Akt phosphorylation at Ser-473 in HEK293T cells transfected with WT-JNK2α2. The series is classed as cell-based. The note with it: HEK293T transfected with WT-JNK2α2, without anisomycin. The method in brief:
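Wild-type JNK2α2 was transfected into HEK293T cells. Cells were exposed to DMSO vehicle or a series of test compound concentrations, with no anisomycin stimulation. Akt activation was followed as phosphorylation at Ser-473.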

Series [24] has as its target p38MAPKδ (Homo sapiens, UniProt O15264). The series can be described thus: MAP kinase selectivity assay, p38MAPKδ. The series is classed as biochemical.

Values joined by “and” are separate entries in the source; they are usually repeats but may differ in a detail not shown here. Equal entries are not always repeated.

Sequence of WT-MKK4 (P45983 whole entry): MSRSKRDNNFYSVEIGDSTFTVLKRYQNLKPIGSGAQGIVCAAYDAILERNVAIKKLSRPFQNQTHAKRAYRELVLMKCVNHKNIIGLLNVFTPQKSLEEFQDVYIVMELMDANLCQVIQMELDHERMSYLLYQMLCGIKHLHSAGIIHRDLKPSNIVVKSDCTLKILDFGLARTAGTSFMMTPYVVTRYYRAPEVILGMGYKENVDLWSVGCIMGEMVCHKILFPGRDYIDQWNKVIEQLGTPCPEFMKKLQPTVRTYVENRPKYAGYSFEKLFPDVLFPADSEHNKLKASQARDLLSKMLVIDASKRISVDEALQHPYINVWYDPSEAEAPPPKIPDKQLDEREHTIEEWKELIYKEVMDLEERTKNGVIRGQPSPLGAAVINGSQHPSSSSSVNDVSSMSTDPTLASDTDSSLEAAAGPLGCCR
Sequence of p38MAPKδ (O15264 whole entry): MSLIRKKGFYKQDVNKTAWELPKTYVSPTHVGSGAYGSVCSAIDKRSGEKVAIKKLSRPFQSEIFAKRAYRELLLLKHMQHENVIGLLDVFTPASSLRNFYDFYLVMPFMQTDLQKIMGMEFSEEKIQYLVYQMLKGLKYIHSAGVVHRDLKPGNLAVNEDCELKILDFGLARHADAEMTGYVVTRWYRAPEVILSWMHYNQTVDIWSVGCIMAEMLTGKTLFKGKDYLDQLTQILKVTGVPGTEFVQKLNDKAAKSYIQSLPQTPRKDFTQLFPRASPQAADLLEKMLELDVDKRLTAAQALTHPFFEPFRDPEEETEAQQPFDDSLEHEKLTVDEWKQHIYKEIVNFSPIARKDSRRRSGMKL
Sequence of JNK1 (P45983 whole entry, canonical isoform): as the sequence (P45983 whole entry) above
Sequence of WT-MKK7 (P45983 whole entry): as above
Sequence of JNK3 (P53779 whole entry): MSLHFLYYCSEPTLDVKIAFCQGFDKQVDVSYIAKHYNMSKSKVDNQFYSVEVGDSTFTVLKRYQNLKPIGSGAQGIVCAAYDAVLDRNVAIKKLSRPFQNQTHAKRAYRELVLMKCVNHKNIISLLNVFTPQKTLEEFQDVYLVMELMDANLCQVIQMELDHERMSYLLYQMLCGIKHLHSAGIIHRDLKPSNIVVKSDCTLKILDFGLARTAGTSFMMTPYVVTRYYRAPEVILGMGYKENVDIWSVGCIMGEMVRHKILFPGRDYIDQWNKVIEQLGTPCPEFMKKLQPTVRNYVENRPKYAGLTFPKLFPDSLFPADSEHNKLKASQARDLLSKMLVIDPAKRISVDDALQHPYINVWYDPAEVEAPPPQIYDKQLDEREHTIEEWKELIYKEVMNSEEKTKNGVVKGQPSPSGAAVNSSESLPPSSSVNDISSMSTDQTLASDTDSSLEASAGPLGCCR
Sequence of ERK1 (P27361 whole entry, species assumed): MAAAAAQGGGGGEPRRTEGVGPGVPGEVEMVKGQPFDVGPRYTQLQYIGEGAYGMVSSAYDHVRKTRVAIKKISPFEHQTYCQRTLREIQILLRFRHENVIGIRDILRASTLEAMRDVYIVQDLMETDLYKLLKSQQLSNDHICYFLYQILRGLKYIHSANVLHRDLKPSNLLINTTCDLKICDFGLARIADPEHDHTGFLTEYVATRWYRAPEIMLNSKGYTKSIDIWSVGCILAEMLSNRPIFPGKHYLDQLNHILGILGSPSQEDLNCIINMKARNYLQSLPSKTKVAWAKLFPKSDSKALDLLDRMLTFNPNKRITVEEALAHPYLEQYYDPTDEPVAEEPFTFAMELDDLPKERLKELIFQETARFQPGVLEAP
Sequence of ERK2 (P28482 whole entry, species assumed): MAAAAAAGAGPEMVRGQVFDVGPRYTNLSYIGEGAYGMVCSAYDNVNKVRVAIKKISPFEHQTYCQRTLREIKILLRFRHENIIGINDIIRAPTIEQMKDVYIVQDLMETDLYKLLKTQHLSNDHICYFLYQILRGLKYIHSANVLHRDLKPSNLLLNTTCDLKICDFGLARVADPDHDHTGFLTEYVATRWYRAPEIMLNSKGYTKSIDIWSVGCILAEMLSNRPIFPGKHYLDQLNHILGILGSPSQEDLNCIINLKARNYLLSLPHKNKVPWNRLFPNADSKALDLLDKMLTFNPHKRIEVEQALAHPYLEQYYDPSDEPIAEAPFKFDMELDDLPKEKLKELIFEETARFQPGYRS
Sequence of p38MAPKγ (P53778 whole entry): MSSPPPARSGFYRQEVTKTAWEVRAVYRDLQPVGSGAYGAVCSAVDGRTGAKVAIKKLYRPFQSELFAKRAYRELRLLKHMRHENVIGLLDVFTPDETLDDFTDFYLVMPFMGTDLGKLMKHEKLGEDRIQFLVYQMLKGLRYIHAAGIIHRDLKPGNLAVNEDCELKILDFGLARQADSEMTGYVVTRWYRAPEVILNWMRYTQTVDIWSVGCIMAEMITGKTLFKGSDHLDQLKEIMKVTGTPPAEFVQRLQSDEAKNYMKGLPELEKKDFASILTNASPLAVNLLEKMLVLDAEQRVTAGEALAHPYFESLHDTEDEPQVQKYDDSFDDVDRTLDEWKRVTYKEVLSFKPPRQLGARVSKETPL
Sequence of p38MAPKβ (Q15759 whole entry): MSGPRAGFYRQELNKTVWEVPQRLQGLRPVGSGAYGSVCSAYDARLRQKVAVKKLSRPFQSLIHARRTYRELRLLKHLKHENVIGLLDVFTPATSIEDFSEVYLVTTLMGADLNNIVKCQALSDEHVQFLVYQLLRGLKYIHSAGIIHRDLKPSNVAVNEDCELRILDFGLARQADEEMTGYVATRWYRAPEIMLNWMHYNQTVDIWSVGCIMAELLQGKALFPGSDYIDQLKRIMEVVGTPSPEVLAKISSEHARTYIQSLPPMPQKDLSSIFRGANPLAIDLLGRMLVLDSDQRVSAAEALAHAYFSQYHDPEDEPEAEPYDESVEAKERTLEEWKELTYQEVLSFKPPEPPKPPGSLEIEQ

For `O=c1[nH]nc(Sc2ncc([N+](=O)[O-])s2)n1-c1ccc2c(c1)OCCO2` [BI-78D3], the IC50 in series [1] is 0.5 µM.

For `Oc1c2ccccc2c2c3c(cccc13)N=N2` [SP600125, reference compound], in series [2], the IC50 is 0.04 to 0.1 µM. Further, in [3] (HEK293T over-expressing JNK2α2, with anisomycin), the “JNK2α2 phosphorylation in cells stimulated using anisomycin” value is “no longer able to inhibit”. In addition, the JNK2α2 autophosphorylation entry in series [3] is “autophosphorylation was inhibited”. Besides, in series [4], the “ED50 for JNK activity” value is about 10 µM.

In the case of `COc1cc([C@H]2O[C@H](c3ccc4c(c3)OCO4)[C@H](C)[C@H]2C)ccc1O[C@H](C)[C@@H](O)c1ccc2c(c1)OCO2` [saucerneol F], the “nitric oxide (NO) production” value in series [5] is “inhibits nitric oxide (NO) production in a dose-dependent manner”.

As for (+)-zuonin A, in series [6] (50 and 100 μM), the “effect on cell migration” value is “able to mildly suppress cell migration”. In addition, in series [7], the “activation (phosphorylation) of JNK isoforms” value is recorded as “inhibits neither JNK activation nor c-Jun phosphorylation” and the “phosphorylation of c-Jun (phospho-Ser-63)” value is “inhibits neither JNK activation nor c-Jun phosphorylation”. Besides, in series [8], the “cell viability during the migration assay” value is “unaffected” and the “cell viability during the wound assay” value is “unaffected”.

For the molecule (−)-zuonin A, the “α (factor by which affinity of JNK for c-Jun is weakened)” value in series [9] is reported as about 5. Further, the “β (effect on kcat)” value in [9] turned out to be 1. Further, the “% Inhibition at Saturating (−)-zuonin A (200 μM)” value in series [10] (200 μM) is listed as 75%; in series [11] (200 μM, phosphorylation of JNK), 50%; in series [12] (200 μM), 10%; in series [15] it was 15%; in series [16] (200 μM), 10%; in [19] (200 μM), 73%. The “% Inhibition at Saturating (−)-zuonin A (200 μM)” value amounted to 77% in series [20] (200 μM, phosphorylation of JNK); 10% in [22] (200 μM); 10% in [24] (200 μM). The half-maximal inhibitory concentration (IC50) in [10] (GST-c-Jun 2 μM) was 1.7 ± 0.26 µM; in series [11] (inhibits the phosphorylation of JNK (inactive JNK1) by MKK7), 1.99 ± 0.15 µM; in series [12] it was over 200 µM; in series [14], 1.7 to 2.9 µM; in [16], over 200 µM; in series [19] (GST-c-Jun 2 μM), 1.74 ± 0.16 µM. For the same molecule, the half-maximal inhibitory concentration (IC50) in [20] (inhibits the phosphorylation of JNK (inactive JNK1) by MKK4) is ~1.8 µM and 1.8 µM; in series [22], over 200 µM; in series [24], over 200 µM. Further, the results for the “sensitivity of c-Jun phosphorylation” value in [13] and in series [17] were “unresponsive” and “more sensitive”, respectively. Further, the figures for the inhibition of migration result in series [6] (50 μM) and in series [6] (100 μM) were “approximately 45%” and about 80%, respectively. The “activation (phosphorylation) of JNK isoforms” value in series [7] is “blunts the activation of the JNK isoforms in cells in a dose-dependent manner”. Besides, the “phosphorylation of c-Jun (phospho-Ser-63)” value in series [7] is reported as “clearly blunted”. Moreover, in [7] (HEK293 cells, stimulation by anisomycin), the “ED50 for inhibiting JNK phosphorylation” value was “around 25 μM”. In addition, the JNK2α2 autophosphorylation result in [3] is “unable to inhibit JNK2α2 autophosphorylation even at a concentration of 100 μM”. Besides, the “ED50 for phosphorylation of c-Jun mediated by over-expressed JNK2α2” value in [3] (HEK293T, without anisomycin) is recorded as “approximately 25 μM”. Besides, the wound closure result in [18] was “sufficient to inhibit wound closure”. Further, the “phosphorylation of ERK or its protein substrate p-90RSK” value in [21] is listed as “no effect”. In addition, the “cell viability during the migration assay” value in [8] is “unaffected”. For the same molecule, the “cell viability during the wound assay” value in [8] is listed as “unaffected”. For the same molecule, the “Akt phosphorylation (Ser-473) mediated by JNK2α2” value in [23] is on record as “able to inhibit Akt phosphorylation”.
